Activity calls are given as the source filed them. The calls are words filed in the database; no cut-off is given here.
Legend:
[1] = test system: Human immunodeficiency virus 1; assay: Antiviral activity against HIV1 isolate with RT K103N mutation; format: functional, organism-based
Summary of the method: (§1)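 VSV-G-pseudotyped pNL4-3.Luc.R−E− molecular clones carrying the RT mutations, single-round infection of HeLa-JC53 cells (15,000/well) at MOI 0.03. Compounds serially diluted 1:4 in DMSO then in phenol red-free DMEM with 2% FBS, final DMSO 0.2%. Incubated 48 h at 37°C, 5% CO2. Luciferase read-out by chemiluminescence gives the EC50. Fold change is relative to wt virus, mean of two tests.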

[2] = test system: Human immunodeficiency virus 1; assay: Antiviral activity against HIV1 isolate with RT V106I mutation; format: functional, organism-based; summary of the method: as §1
[3] = test system: Human immunodeficiency virus 1; assay: Antiviral activity against HIV1 NL4-3 in Hela-JC53 cells in the presence of 10% human serum after 48 hrs; format: functional, organism-based; settings: Human immunodeficiency virus 1, NL4-3, Hela-JC53, 48 h
Summary of the method: (§2)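 HeLa-JC53 cells (1.5 × 10^4) infected with VSV-G-pseudotyped NL4-3.Luci.R−E− reporter virus at MOI 0.03, with 1:4 serial compound dilutions. Heat-inactivated human serum added to final 0–50% on a basal 2% FBS medium. Incubated 48 h at 37°C in 5% CO2. Luciferase read-out; EC50 by nonlinear regression.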

[4] = test system: Human immunodeficiency virus 1; assay: Antiviral activity against HIV1 isolate with RT K103N-V108I-P225H mutation; format: functional, organism-based; summary of the method: as §1
[5] = test system: Human immunodeficiency virus 1; assay: Antiviral activity against HIV1 isolate with RT Y181C mutation in Hela-JC-53 cells; format: functional
[6] = test system: Human immunodeficiency virus 1; assay: Antiviral activity against HIV1 NL4-3 with Y188L mutation in Hela-JC53 cells in the presence of 10% human serum after 48 hrs; format: functional, organism-based; settings: Human immunodeficiency virus 1, NL4-3, Hela-JC53, 48 h
Summary of the method: (§3)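 VSV-G-pseudotyped Y188L NL4-3.Luci.R−E− virus (MOI 0.03) infecting HeLa-JC53 cells (1.5 × 10^4) in phenol red-free DMEM with 2% FBS. Serially diluted compound was added, then heat-inactivated human serum at final 0, 5, 10, 20, 30, 40 or 50%. Cultures ran 48 h at 37°C in 5% CO2, read by Bright-Glo luciferase chemiluminescence. EC50 was taken by nonlinear regression.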

[7] = Half life in dog at 10 mg/kg, iv; format: ADME, organism-based, Canis lupus familiaris; set-up: dose 10 mg/kg, route intravenous; settings: in vivo
[8] = test system: Human immunodeficiency virus 1; assay: Antiviral activity against HIV1 isolate with RT K103N-K101Q-P225H mutation; format: functional, organism-based; summary of the method: as §1
[9] = target: T1, DNA polymerase alpha catalytic subunit (Homo sapiens) (UniProt P09884); assay: Inhibition of human DNA polymerase alpha upto 45 uM
T1 sequence (whole entry): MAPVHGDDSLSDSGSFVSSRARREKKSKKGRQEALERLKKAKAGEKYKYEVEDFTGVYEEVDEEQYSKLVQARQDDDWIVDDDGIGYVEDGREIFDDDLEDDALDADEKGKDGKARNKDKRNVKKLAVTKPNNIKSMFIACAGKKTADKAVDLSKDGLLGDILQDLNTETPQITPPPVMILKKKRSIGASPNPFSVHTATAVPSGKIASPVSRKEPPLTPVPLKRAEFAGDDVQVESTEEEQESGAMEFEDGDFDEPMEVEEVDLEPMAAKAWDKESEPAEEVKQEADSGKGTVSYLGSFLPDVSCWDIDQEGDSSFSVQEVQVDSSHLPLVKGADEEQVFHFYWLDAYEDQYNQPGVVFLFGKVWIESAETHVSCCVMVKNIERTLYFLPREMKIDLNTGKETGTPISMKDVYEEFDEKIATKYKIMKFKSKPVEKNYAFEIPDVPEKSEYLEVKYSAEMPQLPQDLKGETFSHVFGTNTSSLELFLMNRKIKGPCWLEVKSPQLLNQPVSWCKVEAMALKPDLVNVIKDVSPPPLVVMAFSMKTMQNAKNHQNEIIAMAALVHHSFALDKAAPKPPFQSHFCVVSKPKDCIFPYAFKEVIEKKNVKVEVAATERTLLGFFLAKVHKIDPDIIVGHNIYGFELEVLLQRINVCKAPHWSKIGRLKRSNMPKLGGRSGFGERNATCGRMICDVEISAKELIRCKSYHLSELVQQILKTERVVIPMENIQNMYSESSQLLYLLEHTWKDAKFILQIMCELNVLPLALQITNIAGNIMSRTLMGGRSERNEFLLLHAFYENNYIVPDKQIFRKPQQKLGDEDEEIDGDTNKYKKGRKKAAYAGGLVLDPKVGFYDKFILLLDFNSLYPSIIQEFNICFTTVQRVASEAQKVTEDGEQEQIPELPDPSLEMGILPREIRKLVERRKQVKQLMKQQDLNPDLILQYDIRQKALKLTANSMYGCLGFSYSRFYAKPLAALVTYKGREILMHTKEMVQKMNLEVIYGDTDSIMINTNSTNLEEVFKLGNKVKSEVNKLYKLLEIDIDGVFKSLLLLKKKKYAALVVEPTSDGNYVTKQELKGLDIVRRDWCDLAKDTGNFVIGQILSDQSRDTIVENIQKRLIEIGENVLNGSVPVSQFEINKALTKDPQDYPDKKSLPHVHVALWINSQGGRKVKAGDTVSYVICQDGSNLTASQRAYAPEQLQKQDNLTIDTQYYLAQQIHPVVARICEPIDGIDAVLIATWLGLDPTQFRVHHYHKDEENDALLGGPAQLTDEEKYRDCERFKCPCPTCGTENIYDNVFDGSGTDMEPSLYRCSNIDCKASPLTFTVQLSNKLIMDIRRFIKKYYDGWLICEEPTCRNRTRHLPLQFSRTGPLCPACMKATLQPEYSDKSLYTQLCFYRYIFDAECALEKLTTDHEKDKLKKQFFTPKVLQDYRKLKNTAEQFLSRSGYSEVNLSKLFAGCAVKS

[10] = target: Human immunodeficiency virus type 1 reverse transcriptase (Human immunodeficiency virus 1, UniProt Q72547); assay: Inhibition of HIV1 reverse transcriptase
Summary of the method: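 E. coli-expressed HIV-1 RT (1 nM) with 16 μg/ml poly(rA)/oligo(dT)18 and 2 μM α-33P-TTP, 0–100 μM inhibitor. Buffer: 50 mM Tris-HCl pH 7.5, 5 mM MgCl2, 1 mM DTT, 60 μg/ml BSA. Run 1 h at 25°C, then TCA/pyrophosphate precipitation and radioactivity counted. IC50 = 50% inhibition of RT activity.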

[11] = test system: Human immunodeficiency virus 1; assay: Antiviral activity against HIV1 NL4-3 with Y188L mutation in Hela-JC53 cells in the presence of 30% human serum after 48 hrs; format: functional, organism-based; settings: Human immunodeficiency virus 1, NL4-3, Hela-JC53, 48 h; summary of the method: as §3
[12] = test system: Human immunodeficiency virus 1; assay: Antiviral activity against HIV1 NL4-3 with Y188L mutation in Hela-JC53 cells in the presence of 5% human serum after 48 hrs; format: functional, organism-based; settings: Human immunodeficiency virus 1, NL4-3, Hela-JC53, 48 h; summary of the method: as §3
[13] = test system: Human immunodeficiency virus 1; assay: Antiviral activity against HIV1 isolate with RT V106I, Y181C mutation in Hela-JC-53 cells; format: functional
[14] = test system: Human immunodeficiency virus 1; assay: Antiviral activity against wild type HIV1 NL4-3 in Hela-JC53 cells in the presence of 5% human serum after 48 hrs; format: functional, organism-based; settings: Human immunodeficiency virus 1, NL4-3, Hela-JC53, 48 h; summary of the method: as §2
[15] = test system: Human immunodeficiency virus 1; assay: Antiviral activity against wild type HIV1 NL4-3 in Hela-JC53 cells in the presence of 40% human serum after 48 hrs; format: functional, organism-based; settings: Human immunodeficiency virus 1, NL4-3, Hela-JC53, 48 h; summary of the method: as §2
[16] = test system: Human immunodeficiency virus 1; assay: Antiviral activity against HIV1 isolate with RT K101E mutant; format: functional, organism-based; summary of the method: as §1

Compound `NS(=O)(=O)c1ccc(NC(=O)CSc2nnc(Br)n2-c2ccc(C3CC3)c3ccccc23)c(Cl)c1` has an EC50 [1] of 0.09 nM, an EC50 [2] of 0.09 nM and an EC50 [3] of 3.9 nM. For the same compound, the EC50 [4] was 0.15 nM, the Fold change [5] was 1.9 and the EC50 [6] was 20.7 nM. For the same compound, the half-life [7] was 2.89 h, the EC50 [8] was 0.11 nM and the Activity [9] was “inactive”. The IC50 [10] was 4 nM, the EC50 [11] was 45.9 nM and the EC50 [12] was 13.7 nM. For the same compound, the Fold change [13] was 5.4, the EC50 [14] was 2.4 nM and the EC50 [15] was 9.5 nM. For the same compound, the EC50 [16] was 0.26 nM.
